Screening results (PubChem BioAssay)
CHT allo act: allosterically activates the human high affinity choline transporter. CHT-expressing cells, membrane potential dye, choline EC20; active compounds read high; LV-AA mutant CHT in HEK293 cells. B-score at 10 µM. 310,000 tested, 0.49% active;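 active means initial fluorescence not abnormally high and integrated response B-score, plate-corrected, over 3 SD above library mean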
CHT block: inhibitors of human choline transporter CHT | Q9GZV3 | CHT-expressing cells, membrane potential dye, choline response; active compounds read low | B-score at 10 µM | 310,000 tested, 0.86% active | AID 488975;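 active means B-score over 3 SD under the library average, and starting fluorescence ratio not unusually high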;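 further: choline stimulus applied at its EC90 after an EC20 pre-addition; B-score computed on integrated fluorescence ratio after choline addition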
GPR7 antagonist: antagonists of human GPR7 (neuropeptides B/W receptor 1); P48145; GPR7-expressing cells, fluorescence antagonist assay; inhibition, % at 4.4 µM; 290,000 tested, 1.1% active; AID 1861; in the data active means inhibition above about 16%, passing the limit was not always enough;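 further: cells stimulated with the agonist NPW; 0% = agonist with vehicle and 100% = vehicle without agonist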
Target sequence (P48145 whole entry, looked up): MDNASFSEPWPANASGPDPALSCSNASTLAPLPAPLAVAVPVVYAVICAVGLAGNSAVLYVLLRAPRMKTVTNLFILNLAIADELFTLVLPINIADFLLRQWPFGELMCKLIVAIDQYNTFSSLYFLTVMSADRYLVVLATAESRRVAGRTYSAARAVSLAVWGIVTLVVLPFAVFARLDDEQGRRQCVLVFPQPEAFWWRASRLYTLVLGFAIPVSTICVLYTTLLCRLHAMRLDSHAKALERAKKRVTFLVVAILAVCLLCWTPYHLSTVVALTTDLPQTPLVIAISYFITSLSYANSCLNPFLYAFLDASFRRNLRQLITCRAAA
p-CIP stab down: lowers stability of the mouse p/CIP coactivator protein | 290,000 tested, 0.01% active | decrease of EGFP signal, % at 10 µM | F442A p/CIP-EGFP cells, EGFP fluorescence, 16 h | AID 1984 | Q05BA5;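 active means EGFP signal decrease of at least 30% at 10 µM or well 3 SD below plate mean, unless failing retest; inactive means the rest, including hits failing retest or dose response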
T cell modulator: T cell immune modulation candidate; AID 2052; 2C CD8+ T cell-vesicle binding, flow cytometry; active compounds read low; 330,000 tested, 0.068% active; response (vesicle binding), % at 7 µM;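 active means response, share of CD8 T cells binding vesicles, and their 90th percentile fluorescence all below set limits, cut at about 80% in these data, passing the limit was not always enough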;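 further: values below 100% mean blocked vesicle binding to the CD8+ T cells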
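Material: 2C TCR transgenic mouse naive CD8+ T cells, MACS-purified. Also added: QL9-charged Drosophila Ld/ICAM-1/B7-1 vesicles. Timing: binding 1.5 h at 37 °C. Measured by: high-throughput flow cytometry with anti-B7-1 and anti-CD8 staining. Read-out: percent CD8+ FL2 mean versus row control. Controls: Unloaded micro-vesicles (low), QL9 vesicles with 0.7% DMSO (high).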
Pemphigus Ab inh: human desmoglein-3 autoantibody binding inhibition. P32926. DSG3-coupled beads, scFv-anti-DSG3-GFP binding, flow cytometry; active compounds read low. binding (percent of control), % at 10 µM. 310,000 tested, 0.48% active. AID 588358;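 active means binding more than 3 SD below its plate's average and above zero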;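 further: hits lower antibody fragment binding to DSG3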
GPR7 antag conf: human GPR7 antagonism, confirmation assay; shares compounds with GPR7 antagonist; GPR7-expressing cells, calcium fluorescence antagonist mode; inhibition, % at 4.4 µM; 2,400 tested, 52% active; AID 1952; in the data active means inhibition above about 24%;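 further: stimulated with the GPR7 agonist NPW; 0% = agonist plus vehicle and 100% = vehicle alone without agonist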
MCHR1 antag: counter-screen for GPR7 antagonists: antagonists of human MCHR1 | inhibition, % at 4.4 µM | 2,400 tested, 62% active | AID 2148 | shares compounds with GPR7 antagonist | MCHR1-expressing cells, fluorescence antagonist assay; in the data active means inhibition above about 22%;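 further: 0% = vehicle with agonist and 100% = vehicle without agonist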
* marks the source's active call; other numbers are inactive results; i = inactive; x = not tested or not shown. This is a sample that favours compounds with a hit; in the whole collection about 2.3% have one here.

SMILES | CHT allo act | CHT block | GPR7 antagonist | p-CIP stab down | T cell modulator | Pemphigus Ab inh | GPR7 antag conf | MCHR1 antag
COc1cccc(NC(=O)c2cccc(C(=O)Nc3cccc(OC)c3)n2)c1 | i | i | -7 | 6 | 359 | 103 | x | x
Cc1cc2nc(-c3ccc(SCc4ccc(C#N)cc4)nc3)[nH]c2cc1C | i | i | 33* | -6 | 286 | 131 | 55* | 66*
CN1CCC(N(C)C(=O)c2cc(-c3ccc(F)cc3)nc3ccccc23)CC1 | x | x | x | x | 296 | 97 | x | x
Cc1cccc(NC(=O)CC2C(=O)NCCN2C(=O)Nc2ccc(Cl)cc2)c1 (centres undefined) | i | i | 21* | -17 | 460 | 105 | 33* | 47*
COc1ccc(C(C#N)CC(=O)c2ccc(OCc3ccccc3)c(OC)c2)cc1OC (centres undefined) | x | x | x | x | x | 107 | x | x
COc1ccc(S(=O)(=O)N(CC(=O)Nc2ccc(S(=O)(=O)N3CCOCC3)cc2)Cc2ccc(F)cc2)cc1 | i | i | 24* | 3 | 202 | 115 | 28* | 21
O=C(c1cc(C2CC2)nn1-c1ccccc1)N1CCN(S(=O)(=O)c2ccccc2F)CC1 | x | x | x | x | x | 114 | x | x
CC(Oc1ccccc1F)c1nnc(SCC(=O)NCc2ccc3c(c2)OCO3)o1 (centres undefined) | x | x | x | x | 222 | 96 | x | x
CCCCCc1cc(=O)oc2c(C(CCN3CCCCC3)c3ccc(OC)cc3)c(OC)cc(OC)c12 (centres undefined) | i | i | x | -2 | 191 | 109 | x | x
O=C(COC(=O)C1CC2C=CC1C2)NCCc1ccccc1 (centres undefined) | i | i | 25* | -5 | 456 | 104 | 12 | 1
O=C(N/N=C/c1c[nH]c2ccccc12)c1cc(Cl)ccc1O | i | i | 36* | 3 | 121 | 111 | 10 | 27*
COc1ccccc1N1CCN(C(=O)COc2ccc(Cl)cc2Br)CC1 | i | i | 28* | -2 | 177 | 107 | 48* | 47*
CC(C)(CO)NCc1c(OCc2ccc(Cl)cc2)ccc2ccccc12 | i | i | 32* | 12 | 245 | 119 | 27* | 15
COc1ccc(-n2c(=S)[nH]c3cc(C(=O)NCc4ccccc4OC)ccc3c2=O)c(OC)c1 | i | i | 26* | -2 | 357 | x | 38* | 39*
COc1ccc(OC)c(NC(=S)N2c3ccccc3CC2C)c1 (centres undefined) | i | i | -16 | -10 | 351 | 107 | x | x
CC(C)CCNC(=O)Cn1c2c(c(-c3ccccc3Cl)cc1=O)CCC2 | i | i | -8 | -18 | 142 | 81 | x | x
Cc1cccc(-c2nc(=S)c3c(n2Cc2ccco2)CCCC3)c1 | i | i | 28* | 0 | 370 | 97 | 22 | 12
O=C(Nc1cccc(Cl)c1)c1cc(S(=O)(=O)NCCc2ccc(Cl)cc2)ccc1F | i | i | 21* | 8 | 269 | 110 | -8 | 43*
NN=C1c2ccccc2C(=O)C1C(=O)C(c1ccccc1)c1ccccc1 (centres undefined) | x | x | x | x | x | 137 | x | x
Cc1ccc(S(=O)(=O)N2CCN(CC(=O)Nc3ccc(N4CCOCC4)cc3)CC2)cc1C | i | i | -7 | 14 | 94 | 106 | x | x
CC(Nc1cccc([N+](=O)[O-])c1)C(=O)Nc1ccc(S(=O)(=O)N2CCCC2)cc1 (centres undefined) | x | x | x | x | x | 103 | x | x
Cc1ccc(-c2noc(=O)n2CC(=O)Nc2ccc(S(=O)(=O)NC3CC3)cc2)cc1 | i | i | 23* | -1 | 260 | 102 | 47* | 30*
CCOC(=O)c1nn(-c2ccccc2)c2nnc(Cc3ccc(Cl)cc3)c(=O)n12 | i | i | -6 | -3 | 372 | 133 | x | x
S=C(NCCN1CCCCC1)Nc1ccc(Br)cc1 | i | i | 38* | -2 | 0 | 100 | 9 | 13
COC(=O)[C@@]1(Cc2ccc(F)cc2)[C@H]2c3cc(C(=O)N(C)C)n(Cc4ccccc4)c3C[C@H]2CN1C(=O)c1ccccc1 | i | i | x | -4 | 160 | x | x | 18
SMILES | CHT allo act | CHT block | GPR7 antagonist | p-CIP stab down | T cell modulator | Pemphigus Ab inh | GPR7 antag conf | MCHR1 antag
COC(=O)C(=Cc1ccncc1)c1cccc2ccccc12 | x | x | x | x | x | 104 | x | x
CCc1ccc(CN2CCC(n3nccc3NC(=O)c3ccccc3C)CC2)cc1 | i | i | 27* | 26 | 274 | x | 10 | 26*
CCOC(=O)CNC(=O)c1ccc2[nH]c3ccccc3c2c1 | i | i | -9 | 2 | 470 | 107 | x | x
CC(OC(=O)Cn1cnc2ccccc2c1=O)C(=O)NCc1ccccc1 (centres undefined) | i | i | x | x | 504 | 98 | x | x
COc1ccc(C(C)=NOC(=O)c2c(-c3ccccc3Cl)noc2C)cc1CN1CCOCC1 | x | x | x | x | x | 103 | x | x
NC(=O)CSc1nnc(-c2ccco2)n1-c1ccc(F)cc1 | x | x | x | x | x | 100 | x | x
Cc1cccc(N2CCN(CC(=O)Nc3nccs3)CC2)c1C | i | i | 36* | -2 | 302 | 103 | 34* | 36*
CC(=O)Oc1ccc2c(c1)Oc1cc(OC(C)=O)ccc1C21OC(=O)c2ccccc21 | i | i | 105* | -4 | i | i | 103* | 109*
CNc1n[nH]c(-c2ccccc2)n1 | x | x | x | x | x | 103 | x | x
COc1ccc(-c2cc(C(=O)N(C)Cc3ccccc3)no2)cc1OC | i | i | 31* | -14 | 412 | 102 | -5 | -24
CC(=O)N1C[C@H]2CON(C)[C@H]2C[C@H]1c1cccc(N2CCOCC2)c1 | x | x | x | x | x | 104 | x | x
COc1ccc(/C=N/NC(=O)c2cccc(Br)c2)cc1COc1ccccn1 | i | i | 31* | 4 | 364 | 107 | -4 | 48*
COc1ccc(OC)c(N(CC(=O)N2CCC(C)CC2)S(=O)(=O)c2ccccc2)c1 | i | i | 26* | -3 | 741 | x | 21 | 18
O=C(CCn1c(=O)oc2ccccc21)NCc1ccco1 | i | i | 1 | -7 | 406 | 102 | x | x
Brc1cccc(OCCn2ccnc2)c1 | i | i | 24* | -3 | 410 | 101 | 9 | 2
Cc1c(C(=O)NNC(=O)c2csc(N3CCOCC3)n2)oc2ccc(Br)cc12 | x | x | x | x | x | 104 | x | x
